Measured values: ChEMBL document CHEMBL5329219, “α-Aminophosphonate inhibitors of metallo-β-lactamases NDM-1 and VIM-2” (RSC Med Chem, 2023)
The source made the active and inactive calls. No cut-off for these calls is given here.

Key:
[1] = target: Metallo-beta-lactamase type 2 (Bacteria) (UniProt C7C422); assay: (§1) Inhibition of bacterial metallo-beta-lactamase NDM-1 preincubated for 5 mins followed by imipenem addition by spectrophotometer analysis
Method in brief: (§2)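 Purified NDM-1 (10 nM) in 50 mM HEPES pH 7.2 with 100 μM ZnCl2, 2.5% DMSO and 400 μg ml−1 BSA, preincubated with inhibitor (twelve concentrations, 0–800 μM) at 25 °C for 5 min. Reaction started with 100 μM imipenem and absorbance read at 300 nm. Triplicates; IC50 from initial velocities by log[inhibitor] vs. response fit.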

Bacteria = assay: Inhibition of bacterial metallo-beta-lactamase VIM-2 preincubated for 5 mins followed by nitrocefin addition by spectrophotometer analysis
Method in brief: as §2, with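 “VIM-2 (0.1” for “NDM-1 (10”, “nitrocefin” for “imipenem”, “482” for “300”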

HepG2 = assay: Cytotoxicity against human HepG2 cells incubated for 24 hrs by resorufin based fluorescence assay; format: toxicity, cell-based; details: hepg2, 24 h
Method in brief: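 HepG2 cells grown in DMEM with 10% FBS and 1% penicillin–streptomycin at 37 °C, 5% CO2, seeded for exponential growth. Two-fold serial dilutions of compound added at 0.3% v/v final DMSO for 24 h. PrestoBlue viability read as resorufin fluorescence (544/590 nm). Controls were untreated, DMSO-only and 1% SDS. EC50 from three independent experiments.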

[2] = target: Metallo-beta-lactamase type 2 (Bacteria, UniProt C7C422); assay: as §1; method in brief: as §2
Sequence of Metallo-beta-lactamase type 2 (C7C422 whole entry): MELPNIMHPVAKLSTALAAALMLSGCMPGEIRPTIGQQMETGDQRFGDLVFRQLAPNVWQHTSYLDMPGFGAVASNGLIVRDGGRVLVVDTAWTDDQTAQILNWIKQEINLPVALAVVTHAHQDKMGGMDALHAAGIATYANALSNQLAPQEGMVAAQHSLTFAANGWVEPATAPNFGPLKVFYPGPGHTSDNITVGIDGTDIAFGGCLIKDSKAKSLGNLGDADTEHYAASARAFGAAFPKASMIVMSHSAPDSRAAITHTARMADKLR

Sequence of Metallo-beta-lactamase type 2 (Bacteria) (C7C422 whole entry): as above

SMILES | inhibition [1] | inhibition (Bacteria) | Activity (HepG2) | IC50 [2] [µM]
O=C(NC(C1CCCCN1)P(=O)(O)O)c1cc2c(s1)CCCC2 (stereo in doubt; form 1) | inactive | – | – | –
Cc1[nH]c(=S)sc1CC(=O)NC(C1CCCCN1)P(=O)(O)O (stereo in doubt; form 1) | inactive | – | – | –
Cl.O=C(Cc1cccs1)NC(C1CCCCN1)P(=O)(O)O (stereo not drawn) | – | inactive | Non-Toxic | –
Cl.O=C(NC(C1CCCCN1)P(=O)(O)O)c1ccsc1 (stereo not drawn) | – | – | Non-Toxic | –
O=C(NC(C1CCCCN1)P(=O)(O)O)c1scc2c1CCCC2 (stereo in doubt; form 2) | inactive | – | – | –
Cl.O=C(Cc1csc2ccccc12)NC(C1CCCCN1)P(=O)(O)O (stereo not drawn) | – | inactive | Non-Toxic | –
O=C(NC(C1CCCCN1)P(=O)(O)O)c1csc2ccccc12 (stereo in doubt; form 1) | inactive | – | – | –
Cc1[nH]c(=S)sc1CC(=O)NC(C1CCCCN1)P(=O)(O)O.Cl (stereo in doubt; form 1) | – | – | Non-Toxic | –
Cl.O=C(NC(C1CCCCN1)P(=O)(O)O)c1csc2ccccc12 (stereo in doubt; form 1) | – | – | Non-Toxic | –
Cl.O=C(NC(C1CCCCN1)P(=O)(O)O)c1cc2ccccc2s1 (stereo not drawn) | – | – | Non-Toxic | –
O=C(NC(C1CCCCN1)P(=O)(O)O)c1cc2c(s1)CCCC2 (stereo in doubt; form 2) | inactive | – | – | –
Cl.O=C(NC(C1CCCCN1)P(=O)(O)O)c1cc2c(s1)CCCC2 (stereo in doubt; form 1) | – | – | Non-Toxic | –
Cl.O=C(Cc1ccsc1)NC(C1CCCCN1)P(=O)(O)O (stereo not drawn) | – | inactive | Non-Toxic | –
Cl.O=C(Cc1cc2ccccc2s1)NC(C1CCCCN1)P(=O)(O)O (stereo not drawn) | inactive | – | Non-Toxic | 22.4
Cl.O=C(NC(C1CCCCN1)P(=O)(O)O)c1scc2c1CCCC2 (stereo in doubt; form 1) | – | – | Non-Toxic | –
Cc1[nH]c(=S)sc1CC(=O)NC(C1CCCCN1)P(=O)(O)O (stereo in doubt; form 2) | inactive | inactive | – | –
Cl.O=C(NC(C1CCCCN1)P(=O)(O)O)c1csc2c1CCCC2 (stereo not drawn) | inactive | – | Non-Toxic | 76
Cl.O=C(NC(C1CCCCN1)P(=O)(O)O)c1cccs1 (stereo not drawn) | – | – | Non-Toxic | –
O=C(NC(C1CCCCN1)P(=O)(O)O)c1csc2ccccc12 (stereo in doubt; form 2) | inactive | – | – | –
O=C(NC(C1CCCCN1)P(=O)(O)O)c1scc2c1CCCC2 (stereo in doubt; form 1) | inactive | – | – | –
